Activity calls are given as the source filed them.
Assays:
[1] = Cell cycle arrest in human TK6 cells expressing wild type p53 assessed as accumulation at sub-G0/G1 phase after 72 hrs by flow cytometry; type: functional, cell-based
Method in brief: (§1)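 Cells exposed 72 h to vehicle or compound (0.1 μM doxorubicin or 25 μM others) and harvested. Washed twice in ice-cold PBS, then resuspended in hypotonic solution (50 μg/ml propidium iodide, 25 μg/ml RNase, 0.1% sodium citrate, 0.1% Triton X-100) and held 1.5 h at 4°C in the dark. Flow cytometry at 10,000 events per histogram; cell death taken as the sub-G0/G1 fraction.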

TK6 [2] = experiment: Cytotoxicity against human TK6 cells expressing wild type p53; type: functional, cell-based
TK6 [3] = experiment: Induction of p53 phosphorylation at Ser15 in human TK6 cells expressing wild type p53 at 25 uM after 8 hrs by Western blot analysis; type: functional, cell-based
Method in brief: (§2)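 TK6 and WTK1 cells (NH32 also run) treated 8 h at 25 μM, vehicle or doxorubicin 0.1 μM. Extracts immunoblotted for p53, phospho-p53 (Ser15), p21cip1/Waf1 and β-actin.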

TK6 [4] = experiment: Induction of p53 transcriptional activity in human TK6 cells expressing wild type p53 assessed as p21-Cip1/Waf1 expression at 25 uM after 8 hrs by Western blot analysis; type: functional, cell-based; method in brief: as §2
WTK1 [5] = experiment: Induction of p53 phosphorylation at Ser15 in human WTK1 cells expressing p53 M237I mutant at 25 uM after 8 hrs by Western blot analysis; type: functional, cell-based; method in brief: as §2
WTK1 [6] = experiment: Induction of p53 transcriptional activity in human WTK1 cells expressing p53 M237I mutant assessed as p21-Cip1/Waf1 expression at 25 uM after 8 hrs by Western blot analysis; type: functional, cell-based; method in brief: as §2
TK6 [7] = experiment: Induction of apoptosis in human TK6 cells expressing wild type p53 assessed as live cell population at 25 uM after 8 hrs using annexin-V and 7-ADD staining by flow cytometry; type: functional
Method in brief: (§3)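 TK6 cells given 25 μM or vehicle for 8 h, washed twice in ice-cold PBS, stained with Annexin-V-PE plus 7-ADD. Flow cytometry assigned quadrant populations as percent of total cells. Histograms representative of three independent experiments.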

[8] = Cell cycle arrest in human TK6 cells expressing wild type p53 assessed as accumulation at sub-G0/G1 phase at 25 uM after 72 hrs by flow cytometry; type: functional, cell-based
Method in brief: (§4)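 B lymphoblast lines TK6 (wild-type p53), NH32 (p53−/−) and WTK1 (mutant p53) exposed 72 h to 25 μM against vehicle; doxorubicin 0.1 μM as p53-dependent control. Washed twice in ice-cold PBS, held 1.5 h at 4°C in the dark in hypotonic fluorochrome solution (50 μg/ml propidium iodide, 25 μg/ml RNase, 0.1% citrate, 0.1% Triton X-100). Sub-G0/G1 apoptotic percentage from 10,000 events per flow histogram.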

[9] = Cell cycle arrest in p53 deficient human NH32 cells assessed as accumulation at sub-G0/G1 phase at 25 uM after 72 hrs by flow cytometry; type: functional, cell-based; method in brief: as §4
[10] = Cell cycle arrest in human WTK1 cells expressing p53 M237I mutant assessed as accumulation at sub-G0/G1 phase at 25 uM after 72 hrs by flow cytometry; type: functional, cell-based; method in brief: as §4
TK6 [11] = experiment: Induction of apoptosis in human TK6 cells expressing wild type p53 assessed as depolarization of inner mitochondrial membrane potential at 25 uM after 8 hrs by flow cytometry relative to CCCP; type: functional, cell-based
Method in brief: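 TK6 cells exposed 8 h to 25 μM, vehicle, or CCCP 100 μM as depolarisation control. Cells washed in ice-cold PBS and resuspended in PBS. Membrane potential read by flow cytometry as FL1 (JC-1 monomers) versus FL2 (aggregates) dual-parameter plots. Representative of three independent experiments.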

TK6 [12] = experiment: Induction of apoptosis in human TK6 cells expressing wild type p53 assessed as increase in cleaved caspase 3 level at 25 uM after 8 hrs by Western blot analysis; type: functional, cell-based
Method in brief: (§5)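 TK6, NH32 and WTK1 cells treated 8 h with 25 μM or vehicle; doxorubicin 0.1 μM as comparator. Protein extracts analysed by Western blot probed for cleaved PARP, caspase-3 and β-actin.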

NH32 [13] = experiment: Induction of apoptosis in p53 deficient human NH32 cells assessed as increase in cleaved caspase 3 level at 25 uM after 8 hrs by Western blot analysis; type: functional, cell-based; method in brief: as §5
WTK1 [14] = experiment: Induction of apoptosis in human WTK1 cells expressing p53 M237I mutant assessed as increase in cleaved caspase 3 level at 25 uM after 8 hrs by Western blot analysis; type: functional, cell-based; method in brief: as §5
TK6 [15] = experiment: Induction of apoptosis in human TK6 cells expressing wild type p53 assessed as decrease in pro-caspase 3 level at 25 uM after 8 hrs by Western blot analysis; type: functional, cell-based; method in brief: as §5
NH32 [16] = experiment: Induction of apoptosis in p53 deficient human NH32 cells assessed as decrease in pro-caspase 3 level at 25 uM after 8 hrs by Western blot analysis; type: functional, cell-based; method in brief: as §5
WTK1 [17] = experiment: Induction of apoptosis in human WTK1 cells expressing p53 M237I mutant assessed as decrease in pro-caspase 3 level at 25 uM after 8 hrs by Western blot analysis; type: functional, cell-based; method in brief: as §5
TK6 [18] = experiment: Induction of apoptosis in human TK6 cells expressing wild type p53 assessed as increase in PARP cleavage at 25 uM after 8 hrs by Western blot analysis; type: functional, cell-based; method in brief: as §5
NH32 [19] = experiment: Induction of apoptosis in p53 deficient human NH32 cells assessed as increase in PARP cleavage at 25 uM after 8 hrs by Western blot analysis; type: functional, cell-based; method in brief: as §5
WTK1 [20] = experiment: Induction of apoptosis in human WTK1 cells expressing p53 M237I mutant assessed as increase in PARP cleavage at 25 uM after 8 hrs by Western blot analysis; type: functional, cell-based; method in brief: as §5
TK6 [21] = experiment: Induction of apoptosis in human TK6 cells expressing wild type p53 assessed as reduction of Bcl-Xl level at 25 uM after 8 hrs by Western blot analysis; type: functional, cell-based
Method in brief: (§6)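 TK6, NH32 and WTK1 cells exposed 8 h to 25 μM, vehicle, or doxorubicin 0.1 μM. Protein extracted and Bcl-xL level assessed by Western blot.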

NH32 [22] = experiment: Induction of apoptosis in p53 deficient human NH32 cells assessed as reduction of Bcl-Xl level at 25 uM after 8 hrs by Western blot analysis; type: functional, cell-based; method in brief: as §6
WTK1 [23] = experiment: Induction of apoptosis in human WTK1 cells expressing p53 M237I mutant assessed as reduction of Bcl-Xl level at 25 uM after 8 hrs by Western blot analysis; type: functional, cell-based; method in brief: as §6
TK6 [24] = experiment: Induction of apoptosis in human TK6 cells expressing wild type p53 assessed as early stage apoptotic cell population at 25 uM after 8 hrs using annexin-V and 7-ADD staining by flow cytometry; type: functional; method in brief: as §3
TK6 [25] = experiment: Induction of apoptosis in human TK6 cells expressing wild type p53 assessed as late stage apoptotic cell population at 25 uM after 8 hrs using annexin-V and 7-ADD staining by flow cytometry; type: functional; method in brief: as §3
TK6 [26] = experiment: Induction of apoptosis in human TK6 cells expressing wild type p53 assessed as necrotic cell population at 25 uM after 8 hrs using annexin-V and 7-ADD staining by flow cytometry; type: functional; method in brief: as §3
[27] = Cell cycle arrest in human TK6 cells expressing wild type p53 assessed as accumulation at sub-G0/G1 phase at 0.1 uM after 72 hrs by flow cytometry; type: functional, cell-based; method in brief: as §1
[28] = Cell cycle arrest in p53 deficient human NH32 cells assessed as accumulation at sub-G0/G1 phase at 0.1 uM after 72 hrs by flow cytometry; type: functional, cell-based; method in brief: as §1
[29] = Cell cycle arrest in human WTK1 cells expressing p53 M237I mutant assessed as accumulation at sub-G0/G1 phase at 0.1 uM after 72 hrs by flow cytometry; type: functional, cell-based; method in brief: as §1
TK6 [30] = experiment: Induction of p53 phosphorylation at Ser15 in human TK6 cells expressing wild type p53 at 0.1 uM after 8 hrs by Western blot analysis; type: functional, cell-based
Method in brief: (§7)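 Exposure for 8 h to vehicle, 0.1 μM doxorubicin or 25 μM test agents, followed by protein extraction. Western blots probed for total p53, phospho-p53 (Ser15), p21cip1/Waf1 and β-actin.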

TK6 [31] = experiment: Induction of p53 transcriptional activity in human TK6 cells expressing wild type p53 assessed as p21-Cip1/Waf1 expression at 0.1 uM after 8 hrs by Western blot analysis; type: functional, cell-based; method in brief: as §7
WTK1 [32] = experiment: Induction of p53 phosphorylation at Ser15 in human WTK1 cells expressing p53 M237I mutant at 0.1 uM after 8 hrs by Western blot analysis; type: functional, cell-based; method in brief: as §7
WTK1 [33] = experiment: Induction of p53 transcriptional activity in human WTK1 cells expressing p53 M237I mutant assessed as p21-Cip1/Waf1 expression at 0.1 uM after 8 hrs by Western blot analysis; type: functional, cell-based; method in brief: as §7
TK6 [34] = experiment: Induction of apoptosis in human TK6 cells expressing wild type p53 assessed as increase in cleaved caspase 3 level at 0.1 uM after 8 hrs by Western blot analysis; type: functional, cell-based
Method in brief: (§8)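 Exposure for 8 h to vehicle, 0.1 μM doxorubicin or 25 μM test agents, followed by protein extraction. Western blots probed for cleaved PARP, caspase-3 and β-actin as loading reference.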

NH32 [35] = experiment: Induction of apoptosis in p53 deficient human NH32 cells assessed as increase in cleaved caspase 3 level at 0.1 uM after 8 hrs by Western blot analysis; type: functional, cell-based; method in brief: as §8
WTK1 [36] = experiment: Induction of apoptosis in human WTK1 cells expressing p53 M237I mutant assessed as increase in cleaved caspase 3 level at 0.1 uM after 8 hrs by Western blot analysis; type: functional, cell-based; method in brief: as §8
TK6 [37] = experiment: Induction of apoptosis in human TK6 cells expressing wild type p53 assessed as decrease in pro-caspase 3 level at 0.1 uM after 8 hrs by Western blot analysis; type: functional, cell-based; method in brief: as §8
NH32 [38] = experiment: Induction of apoptosis in p53 deficient human NH32 cells assessed as decrease in pro-caspase 3 level at 0.1 uM after 8 hrs by Western blot analysis; type: functional, cell-based; method in brief: as §8
WTK1 [39] = experiment: Induction of apoptosis in human WTK1 cells expressing p53 M237I mutant assessed as decrease in pro-caspase 3 level at 0.1 uM after 8 hrs by Western blot analysis; type: functional, cell-based; method in brief: as §8
TK6 [40] = experiment: Induction of apoptosis in human TK6 cells expressing wild type p53 assessed as increase in PARP cleavage at 0.1 uM after 8 hrs by Western blot analysis; type: functional, cell-based; method in brief: as §8
NH32 [41] = experiment: Induction of apoptosis in p53 deficient human NH32 cells assessed as increase in PARP cleavage at 0.1 uM after 8 hrs by Western blot analysis; type: functional, cell-based; method in brief: as §8
WTK1 [42] = experiment: Induction of apoptosis in human WTK1 cells expressing p53 M237I mutant assessed as increase in PARP cleavage at 0.1 uM after 8 hrs by Western blot analysis; type: functional, cell-based; method in brief: as §8

Measured: Activity

NCCNC(=O)C(F)F
inactive: [1] | TK6 [2] Not toxic

O=C1C2CCN(CC2)C1(CO)CO
active: [8] | [9] | [10] | TK6 [21]
14.9%: TK6 [24]
inactive: TK6 [3] | TK6 [4] | WTK1 [5] | WTK1 [6] | TK6 [11] | TK6 [12] | NH32 [13] | WTK1 [14] | TK6 [15] | NH32 [16] | WTK1 [17] | TK6 [18] | NH32 [19] | WTK1 [20] | NH32 [22] | WTK1 [23]
17.6%: TK6 [25]
1.3%: TK6 [26]
66.1%: TK6 [7]

COc1cccc2c1C(=O)c1c(O)c3c(c(O)c1C2=O)C[C@@](O)(C(=O)CO)C[C@@H]3O[C@H]1C[C@H](N)[C@H](O)[C@H](C)O1
active: [27] | TK6 [30] | TK6 [31] | WTK1 [32] | TK6 [34] | NH32 [35] | WTK1 [36] | TK6 [37] | NH32 [38] | WTK1 [39] | TK6 [40] | NH32 [41] | WTK1 [42]
inactive: [28] | [29] | WTK1 [33] | TK6 [3] | TK6 [4] | WTK1 [5] | WTK1 [6]

O=C(CCNC(=O)C(F)F)c1ccccc1
inactive: [1] | TK6 [2] Not toxic
